What is called IC50 is the concentration at which inhibition is half-maximal. The inhibition in vivo is the drop in the measured response relative to a control, in per cent. The term bioavailability denotes dose-corrected exposure relative to a reference, in per cent. Read a low bioavailability as poor availability. The Cmax is the highest concentration seen after dosing. A word on the Tmax: it is the time from dosing to the highest level. In general, half-life refers to how long it takes for the measured level to halve. High values mean slow loss, low ones fast loss. In general, AUC refers to the area under the concentration-time curve, a measure of exposure. The low end stands for less exposure, the high end for more exposure.

The source made the active and inactive calls. The rule behind the calls is not given here.

Consider eleven compounds from ChEMBL document CHEMBL1153760, “Identification and structure-activity relationships of chromene-derived selective estrogen receptor modulators for treatment of postmenopausal symptoms” (J Med Chem, 2009).

Series [1] deals with Estrogen receptor beta (Homo sapiens, UniProt Q92731). In words: Inhibition of fluormone ES2 binding to estrogen receptor beta after 1 hr by fluorescence polarization assay.
Series [2] has as its target T1, Estrogen receptor (Homo sapiens, UniProt P03372).
T1 sequence (P03372 whole entry): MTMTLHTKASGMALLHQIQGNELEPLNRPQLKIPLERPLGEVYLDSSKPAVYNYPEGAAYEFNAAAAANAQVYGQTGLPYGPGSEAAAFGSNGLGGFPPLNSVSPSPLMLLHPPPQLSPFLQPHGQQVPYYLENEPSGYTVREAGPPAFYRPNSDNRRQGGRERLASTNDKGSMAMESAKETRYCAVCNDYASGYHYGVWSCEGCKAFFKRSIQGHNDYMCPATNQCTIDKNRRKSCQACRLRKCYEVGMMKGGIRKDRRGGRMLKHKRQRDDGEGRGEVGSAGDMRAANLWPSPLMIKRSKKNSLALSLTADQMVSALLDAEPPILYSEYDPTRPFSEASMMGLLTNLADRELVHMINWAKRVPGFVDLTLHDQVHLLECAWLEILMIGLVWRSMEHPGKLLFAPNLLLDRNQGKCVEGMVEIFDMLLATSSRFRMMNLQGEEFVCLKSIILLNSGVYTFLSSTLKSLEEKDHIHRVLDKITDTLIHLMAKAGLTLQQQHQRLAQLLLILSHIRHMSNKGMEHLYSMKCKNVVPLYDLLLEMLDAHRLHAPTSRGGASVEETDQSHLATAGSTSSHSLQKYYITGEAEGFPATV
In words: Displacement of radiolabeled estrogen from estrogen receptor alpha by scintillation counting.

In series [3] the target is T1, Estrogen receptor. Description: Antagonist activity at estrogen receptor in human Ishikawa cells assessed as 17-beta-estradiol-induced alkaline phosphatase activity after 3 days by chemiluminescence assay. In kind it is functional, cell-based.
The species named for series [4] is Rattus norvegicus. In words: animal or person. In kind it is functional. Particulars: Uterus, 72 h, route oral.
Series [5] concerns Rattus norvegicus. Description: Uterotropic activity in rat assessed as stimulation of estrone-induced uterine weight at 1 mg/kg, po QD after 3 days. In kind it is functional. To be noted: Uterus, 72 h.
A short description of series [6]: Oral bioavailability in rat at 10 mg/kg administered as single dose by LC-MS/MS analysis. It is filed as ADME, organism-based. To be noted: in vivo. The procedure, abridged: (§1)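 Single-dose rat pharmacokinetics. IV dosing at 1-3 mg/kg as a solution in 10% β-cyclodextrin; oral gavage at 10 mg/kg as a uniform suspension in 0.5% methylcellulose. Blood (0.5 mL) collected into heparinized tubes by orbital sinus puncture after dosing. Plasma extracted into acetonitrile with an internal standard and analysed by LC-MS-MS against standards to obtain PK parameters.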

The nature of series [7]: Cmax in rats after 10 mg/kg oral dose. In kind it is ADME, organism-based. Also on record: dose 10 mg/kg, route oral. To be noted: rat, in vivo. The procedure, abridged: as §1
A short description of series [8]: Tmax in rat at 10 mg/kg, po administered as single dose by LC-MS/MS analysis. In kind it is ADME, organism-based. Also noted: dose 10 mg/kg, route oral. Particulars: in vivo. An outline of the steps: as §1
The nature of series [9]: Half life in rat at 10 mg/kg, po administered as single dose by LC-MS/MS analysis. It is filed as ADME, organism-based. Also noted: dose 10 mg/kg, route oral. Particulars: in vivo. The procedure, abridged: as §1
The nature of series [10]: AUC in rat at 10 mg/kg, po administered as single dose by LC-MS/MS analysis. It is filed as ADME, organism-based. Also on record: dose 10 mg/kg, route oral. To be noted: plasma. An outline of the steps:
as §1

Series [11] has as its system Rattus norvegicus. Description: Increase in uterine weight in ovariectomized rat osteopenia model at 1.4 mg/kg, po administered daily measured after 6 weeks. In kind it is functional, organism-based. Also on record: dose 1.4 mg/kg.
In series [12] the test system is Rattus norvegicus. Description: Increase in uterine weight in ovariectomized rat osteopenia model at 1 mg/kg, po administered daily measured after 6 weeks. In kind it is functional, organism-based. Also noted: dose 1 mg/kg.
Series [13] concerns Rattus norvegicus. Description: Estrogenic activity in ovariectomized rat assessed as minor increase in uterine epithelial thickness at 1.4 mg/kg, po administered daily measured after 6 week by immunohistochemical analysis. In kind it is functional, organism-based. Also on record: dose 1.4 mg/kg.
Series [14] concerns Rattus norvegicus. In words: Decrease in bone resorption in ovariectomized rat assessed as decrease in urine deoxypyridinoline level at 1.4 mg/kg, po administered daily measured after 6 weeks. Also noted: dose 1.4 mg/kg. It is filed as functional, organism-based.
In series [15] the test system is Rattus norvegicus. Description: Decrease in tail skin temperature rise in morphine-addicted Sprague-Dawley rat hot flush model at 1.4 mg/kg, po administered daily measured for 60 mins after naloxone-induced morphine withdrawal. In kind it is functional, organism-based. Also on record: dose 1.4 mg/kg. The procedure, abridged:
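Adult female Sprague-Dawley rats (3 months), 8-25 per group, ovariectomized; oral gavage started 6 days post-surgery; morphine suspension 75 and 150 mg sc on treatment days 3 and 5; last day ketamine 80 mg/kg im, tail thermistor baseline ~20 min, naloxone 2.0 mg/kg sc, tail skin temperature for 60 min; multiple comparisons per time point.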

The subject of series [16] is Rattus norvegicus. Description: Decrease in bone resorption in ovariectomized rat assessed as decrease in urine deoxypyridinoline level at 0.1 mg/kg, po administered daily measured after 6 weeks. In kind it is functional, organism-based. Also noted: dose 0.1 mg/kg. An outline of the steps:
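Adult (>6 months) female rats, housed singly on a casein-based diet, ovariectomized under sterile conditions and anesthesia; 6-14 per group. From 24 h after surgery, daily oral gavage of an aqueous suspension in 0.5% Methocel for 2 or 6 weeks. […] Urine deoxypyridinoline measured as bone-resorption marker.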

The subject of series [17] is Rattus norvegicus. In words: Increase in vaginal fluidity in ovariectomized rat at 0.1 mg/kg, po administered daily measured after 6 weeks by cytology analysis. It is filed as functional, organism-based. Also on record: dose 0.1 mg/kg. An outline of the steps: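 Ovariectomized adult female rats dosed daily by oral gavage (0.5% Methocel suspension) for 2 or 6 weeks from 24 h after surgery. Vaginal fluid collected with a cotton swab and its absolute weight determined per animal.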

In series [18] the test system is Rattus norvegicus. In words: Decrease in tail skin temperature rise in morphine-addicted Sprague-Dawley rat hot flush model at 0.3 mg/kg, po administered daily measured for 60 mins after naloxone-induced morphine withdrawal. Also noted: dose 0.3 mg/kg. In kind it is functional, organism-based. The procedure, abridged: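 Ovariectomized adult female Sprague-Dawley rats (3 months), 8-25 per group; oral gavage starting 6 days post-ovariectomy, sesame oil vehicle, suspension. Morphine given sc at 75 and 150 mg on treatment days 3 and 5. On the last day, under ketamine (80 mg/kg, im), tail thermistor; baseline about 20 min, then naloxone 2.0 mg/kg sc and tail skin temperature recorded 60 min. Multiple comparisons at each time point.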

Estrogen receptor beta, sequence (Q92731 whole entry): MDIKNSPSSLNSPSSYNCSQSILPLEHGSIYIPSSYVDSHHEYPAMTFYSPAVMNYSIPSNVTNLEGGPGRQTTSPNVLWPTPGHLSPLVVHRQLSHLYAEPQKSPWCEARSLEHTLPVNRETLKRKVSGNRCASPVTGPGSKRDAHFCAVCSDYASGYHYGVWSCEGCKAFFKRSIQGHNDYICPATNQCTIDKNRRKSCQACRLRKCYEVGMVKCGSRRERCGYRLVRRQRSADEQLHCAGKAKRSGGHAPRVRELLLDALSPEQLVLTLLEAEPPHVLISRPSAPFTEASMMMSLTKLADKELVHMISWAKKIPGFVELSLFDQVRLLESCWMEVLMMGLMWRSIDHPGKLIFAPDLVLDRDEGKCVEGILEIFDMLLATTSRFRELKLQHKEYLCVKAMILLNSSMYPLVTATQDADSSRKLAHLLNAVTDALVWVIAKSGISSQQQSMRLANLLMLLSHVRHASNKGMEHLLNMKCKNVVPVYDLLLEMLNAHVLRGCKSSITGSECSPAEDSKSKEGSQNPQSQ

With `CN(C)CCOc1ccc([C@@H]2Oc3cc(O)ccc3C3=C2c2ccc(O)cc2OCC3)cc1`, the IC50 in series [1] turned out to be 12 nM; in series [2] it was 11 nM; in series [3], 405 nM. Also, in [4], the inhibition in vivo at 1 mg/kg was 0%. Also, the stimulation at 1 mg/kg in series [5] is 100%.

With `Oc1ccc2c(c1)O[C@H](c1ccc(OCCN3CCCCC3)cc1)C1=C2CCOc2ccccc21`, the values for the IC50 in series [1], in series [2] and in series [3] were 200 nM, 100 nM and 259 nM, respectively. In series [4], the inhibition in vivo at 1 mg/kg is 5%. In addition, the bioavailability in series [6] amounted to 9%. The same compound came in with a Cmax in [7] of 30 ng/mL. In addition, the Tmax in [8] was 4.8 h. Further, the half-life in [9] is 5.28 h. Also, in series [10], the area under the curve (AUC) turned out to be 1130 ng·h/mL.

The compound `CN(C)CCOc1ccc([C@@H]2Oc3ccccc3C3=C2c2ccc(O)cc2OCC3)cc1` had an IC50 in [1] of 23 nM. For the same compound, the inhibition in vivo at 1 mg/kg in series [4] was 18%. Further, in [5], the stimulation at 1 mg/kg came out at 70%.

For `CC(C)(C)C(=O)Oc1ccc2c(c1)O[C@H](c1ccc(OCCN3CCCCC3)cc1)C1=C2COc2cc(OC(=O)C(C)(C)C)ccc21`, the result in series [11], in series [13], in [14] and in series [15] was Active. The outcome in [12] was inactive.

With `Oc1ccc2c(c1)OC(c1ccc(OCCN3CCCCC3)cc1)C1=C2CCOc2cc(O)ccc21` (stereo not drawn), the IC50 was determined as 31 nM in series [1], 13 nM in [2] and 8 nM in [3]. Further, the inhibition in vivo at 1 mg/kg in [4] stood at 77%.

Regarding `Oc1ccc2c(c1)OCCC1=C2[C@@H](c2ccc(OCCN3CCCCCC3)cc2)Oc2ccccc21`, the IC50 in [1] was 125 nM; in [2] it was 11 nM; in series [3], 293 nM. Further, the inhibition in vivo at 1 mg/kg in [4] was found to be 110%.

In the case of `CC(C)N(CCOc1ccc([C@@H]2Oc3cc(O)ccc3C3=C2c2ccc(O)cc2OCC3)cc1)C(C)C`, the IC50 in [1] worked out at 18.5 nM; in [2] it was 5.6 nM; in series [3], 35 nM. Also, the inhibition in vivo at 1 mg/kg in series [4] stood at 30%. In addition, the stimulation at 1 mg/kg in series [5] worked out at 80%.

Consider `CC/C(=C(\c1ccccc1)c1ccc(OCCN(C)C)cc1)c1ccccc1` [TAMOXIFEN], for which, in series [4], the inhibition in vivo at 1 mg/kg was determined as 0%. In addition, the stimulation at 1 mg/kg in series [5] turned out to be 109%.

On to `Oc1ccc2c(c1)O[C@@H](c1ccc(OCCN3CCSCC3)cc1)C1=C2CCOc2cc(O)ccc21`, for which the half-inhibitory concentration (IC50) in [1] was 390 nM; in [2], 111 nM; in [3] it was greater than 10000 nM. For the same compound, the inhibition in vivo at 1 mg/kg in series [4] amounted to 0%.

In the case of `O=C(O)CCOc1ccc([C@H]2Oc3cc(O)ccc3C3=C2c2ccc(O)cc2OCC3)cc1`, the IC50 was 250 nM in [1], 120 nM in series [2] and greater than 10000 nM in [3]. For the same compound, in [4], the inhibition in vivo at 1 mg/kg came to 0%.

As to `C#C[C@]1(O)CC[C@H]2[C@@H]3CCc4cc(O)ccc4[C@H]3CC[C@@]21C`, the result in series [16], in series [17] and in [18] was Active.
